Most compounds without a hit are left out; they make up all but 2.9% or so of the library.
PglD inh = C. jejuni PglD acetyltransferase inhibitors, primary screen, biochemical, DTNB colorimetric, single point; hit rate 0.098% among 360,000; purified PglD enzyme, DTNB colorimetric CoA detection; UDP-N-acetylbacillosamine N-acetyltransferase PglD (Campylobacter jejuni); inhibition, % at 12.5 µM; in the data active = inhibition above about 16%, passing the limit was not always enough; inconclusive = no clear call, values can overlap the other calls
FGF22 binding = binders of human FGF22 protein, primary screen, FGF22 synaptogenesis inhibitor project, biophysical, thermal shift, single point | activity (Tm shift, normalised), % at 9.99 µM | hit rate 1.5% among 340,000 | recombinant FGF22 thermal shift, SYPRO orange fluorescence; percent of sucrose octasulfate shift, DMSO zero | Fibroblast growth factor 22 (Homo sapiens), Q9HCT0;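 active = mean Tm shift, scaled 0 neutral to 100 positive control, at about 1.3% or above, every replicate too, limit read from the data; inconclusive = no clear call, values can overlap the other calls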
Target sequence (Q9HCT0 whole entry, looked up): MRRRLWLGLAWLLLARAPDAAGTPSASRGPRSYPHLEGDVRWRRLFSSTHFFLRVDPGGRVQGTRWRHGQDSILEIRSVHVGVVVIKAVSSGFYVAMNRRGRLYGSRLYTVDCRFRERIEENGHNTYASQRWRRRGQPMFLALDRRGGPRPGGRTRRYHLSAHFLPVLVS
Cneo AK release = Cryptococcus neoformans cell lysis inducers, primary screen, AK release luminescence, single concentration. lysis activity, % at 15 µM. C. neoformans lysis, adenylate kinase release luminescence, 4 h; normalised: neutral wells 0, clomiphene wells 100. hit rate 0.2% among 360,000;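 active = mean lysis activity across replicates of at least 80%, whatever share of replicates individually reach that level; inactive = mean lysis activity below 80%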
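Material – log-phase Cryptococcus neoformans yeast cells · Input – 5 × 10^6 yeast cells/mL · Medium – fresh YPD growth medium · Doses – single compound concentration per well · Timing – static 4 h at 37 °C with compound, 1 h detection · Detection – adenylate kinase release luminescence · Read-out – signal increase indicating cell lysis · Control set – Clomiphene as positive lysis control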
PGC1a acetyl inh = inhibitors of PGC1a acetylation signal, primary screen, cell-based, U2OS, AlphaScreen, inhibitor mode. hit rate 0.17% among 350,000. inhibition, % at 15.6 µM. AlphaScreen anti-acetyl-lysine; with virally co-expressed GCN5 acetyltransferase;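 active = every replicate shows inhibition of at least 40%; inconclusive = mean inhibition at least 40% but some replicate below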
Vif inh = HIV Vif self-association inhibitors, primary screen, imaging, HEK293T, single point. HEK293T cells, Vif self-association by quenched fluorescence, 24 h. inhibition, % at 7.49 µM. hit rate 0.35% among 340,000. AID 602346, 2012; in the data active = inhibition above about 50%, passing the limit was not always enough; inconclusive = no clear call, values can overlap the other calls; inactive = below about 31%
Ecoli rRNA inh = reduced GFP signal of wild-type E. coli, primary screen, bacterial rRNA inhibitor project, GFP/RFP fluorescence, OD600, single point | E. coli WT GFP vs humanized-ribosome RFP mutants, 24 h; hits give low values; DMSO median 0, no signal -100 | GFP signal change (wild-type ribosome), % (test concentration not listed) | hit rate 1.6% among 350,000 | AID 720706, 2013;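 active = significant combined selectivity score with lowered wild-type GFP, culture density cut under 30%, mutant RFP and density less affected; inactive = any of these conditions unmet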
Large screens that a line does not name were inactive.

CC(C)CNC(=O)c1cc([N+](=O)[O-])ccc1N1CCCCC1	FGF22 binding 43 (no result: PglD inh, Cneo AK release)
O=C(C[C@H]1CC[C@@H](NC(=O)c2ccc3c(c2)OCO3)[C@@H](CO)O1)NCc1ccc(F)cc1	Cneo AK release 94 (no result: Vif inh)
Cc1cccc(N/C=C(\[N+](=O)[O-])S(=O)(=O)c2ccccc2)c1	none (no result: PglD inh, Cneo AK release)
Cc1cc(=O)[nH]c(=O)n1Cc1ccccc1	FGF22 binding 43
O=C(COc1ccc2ccccc2c1)Nc1nccs1	Ecoli rRNA inh -21.5 (no result: PglD inh, Cneo AK release)
CCCC#Cc1cnc2c(c1)C(=O)N([C@@H](C)CO)C[C@H](C)[C@H](CN(C)C(=O)c1cccc(F)c1)O2	none (no result: Vif inh)
O=C(NCc1ccccc1)[C@@H]1[C@@H](CO)[C@@H]2Cn3c(cccc3=O)[C@H]1N2C(=O)CC1CC1	none (no result: Vif inh)
COc1ccc(/C=N/Nc2nonc2N)cc1	none (no result: FGF22 binding, PGC1a acetyl inh, Ecoli rRNA inh)
CC(=O)n1cc(/C=N/NC(=O)c2ccccc2O)c2ccccc21	Ecoli rRNA inh -25 (no result: PGC1a acetyl inh)
COCC(=O)N1C[C@H](C)[C@@H](OC)CN(C)C(=O)c2ccc(NS(C)(=O)=O)cc2OC[C@@H]1C	Cneo AK release 98 (no result: Vif inh)
CC(=O)Nc1ccc(C(=O)Nc2nc(-c3ccccn3)cs2)cc1	FGF22 binding 43.9 (no result: PglD inh, Cneo AK release)
Cc1c(C(=O)NN)nn(-c2ccc(Cl)cc2)c(=O)c1C#N	Ecoli rRNA inh -15.9 (no result: PglD inh, Cneo AK release)
O=C(c1ccc2c(c1)OCO2)N1CC(=O)N2[C@H](CO)[C@@H](c3ccc(C#Cc4ccccc4)cc3)[C@@H]2C1	none (no result: PglD inh, FGF22 binding, Cneo AK release, Vif inh)
Cc1ccc(-n2cc(-c3ccccc3)c3c(N4CCOCC4)ncnc32)cc1	FGF22 binding 43 (no result: PglD inh, Cneo AK release, PGC1a acetyl inh)
COc1ccc(N2CCN(C(=O)c3ccc(NS(=O)(=O)c4cccs4)cc3)CC2)cc1	Ecoli rRNA inh -23
NNC(=O)c1ccc(-c2ccccc2F)cc1	none (no result: PglD inh, Cneo AK release, PGC1a acetyl inh, Ecoli rRNA inh)
COC(=O)c1ccc(CO/N=C/c2ccc(OC)cc2)o1	FGF22 binding 43.8 (no result: PglD inh, Cneo AK release, PGC1a acetyl inh)
COc1cc(OC)cc(C(=O)Nn2c(C)nc3ccccc3c2=O)c1	none (no result: FGF22 binding, Ecoli rRNA inh)
Cn1nnnc1SCC(=O)N(C1CCCCC1)C1CCS(=O)(=O)C1 (stereo not drawn)	FGF22 binding 43 (no result: PglD inh, Cneo AK release)
CC(=O)Nc1ccc(C(=O)Nc2nc(-c3cccnc3)cs2)cc1	FGF22 binding 43.3
CCc1ccc(NC(=O)N(CCCN2CCOCC2)C(C)c2cc3cccc(OC)c3o2)cc1 (stereo not drawn)	Ecoli rRNA inh -21.5 (no result: FGF22 binding, PGC1a acetyl inh)
O=C(Cc1ccc(Cl)cc1Cl)Nc1ccncc1Cl	none (no result: PGC1a acetyl inh)
COc1ccc(NC(=O)N(C)C[C@@H]2OCCCC[C@@H](C)Oc3ccc(NC(=O)Nc4ccc5c(c4)OCO5)cc3C(=O)N([C@@H](C)CO)C[C@H]2C)cc1	Cneo AK release 88.4 (no result: Vif inh)
CC(=O)N(C)c1cc([N+](=O)[O-])ccc1OCc1ccccc1	none
O=C(O)[C@@H]1[C@@H](CO)[C@@H]2Cn3c(ccc(/C=C/c4ccccc4)c3=O)[C@@H]2N1C(=O)C1CCCC1	none (no result: PglD inh, FGF22 binding, Cneo AK release, Vif inh)
C[C@@H](NC(=O)C[C@@H]1C[C@@H]2c3cc(NC(=O)NC4CCCC4)ccc3O[C@@H]2[C@H](CO)O1)c1ccccc1	none (no result: PglD inh, FGF22 binding, Cneo AK release, PGC1a acetyl inh, Vif inh)
CCOc1ccc(NC(=O)CSc2nnc(Cn3cnc([N+](=O)[O-])n3)n2CC)cc1	FGF22 binding 43 (no result: PglD inh, Cneo AK release)
Cc1noc(NC(=O)c2cccc(C(F)(F)F)c2)c1Cl	Ecoli rRNA inh -48 (no result: PglD inh, Cneo AK release)
Cc1ccc([C@@H]2CC=C(C(=O)O)[C@H](c3ccc(Cl)cc3)N2S(=O)(=O)c2ccc(C)cc2)cc1	none
Cn1c(N2CCN(C(c3ccccc3)c3ccccc3)CC2)nc2ccccc21	Ecoli rRNA inh -26
C[C@H]1CN([C@@H](C)CO)C(=O)c2cc(-c3ccc(F)cc3)cnc2O[C@@H]1CN(C)C(=O)c1ccccn1	none (no result: Vif inh)
CCCC#Cc1ccc([C@H]2[C@H](CO)N3C(=O)CN(C(=O)c4ccccc4)C[C@@H]23)cc1	none (no result: PglD inh, FGF22 binding, Cneo AK release, Vif inh)

Bioassay records deposited in PubChem by Broad Institute.
